Source: PubChem (several laboratories)
ATG4B inhibitor = ATG4B protease inhibitors, primary screen, biochemical, fluorescence, uHTS. 340,000 tested, 0.51% active. Cysteine protease ATG4B (Homo sapiens), Q9Y4P1. ATG4B cleavage of LC3-PLA2, NBD-HPC fluorescence, 1 h. inhibition, % at 8.33 µM. AID 504462, 2011; in the data active means inhibition above about 40%
SIAE primary = human SIAE inhibitors, primary screen, biochemical, fluorescence polarization, FP-Rh probe, 1536-well HTS; Sialate O-acetylesterase (Homo sapiens), Q9HAT2; SIAE FP-Rh probe binding; inhibition, % at 9.66 µM; 370,000 tested, 0.69% active; AID 1053197, 2014;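 active means inhibition above a cutoff: mean of compounds within the control limits plus 3 SD of those, cut at about 17% in these data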;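 further: 0% = plate median of compound wells and 100% = probe without SIAE protein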
Target sequence (Q9HAT2 whole entry, looked up): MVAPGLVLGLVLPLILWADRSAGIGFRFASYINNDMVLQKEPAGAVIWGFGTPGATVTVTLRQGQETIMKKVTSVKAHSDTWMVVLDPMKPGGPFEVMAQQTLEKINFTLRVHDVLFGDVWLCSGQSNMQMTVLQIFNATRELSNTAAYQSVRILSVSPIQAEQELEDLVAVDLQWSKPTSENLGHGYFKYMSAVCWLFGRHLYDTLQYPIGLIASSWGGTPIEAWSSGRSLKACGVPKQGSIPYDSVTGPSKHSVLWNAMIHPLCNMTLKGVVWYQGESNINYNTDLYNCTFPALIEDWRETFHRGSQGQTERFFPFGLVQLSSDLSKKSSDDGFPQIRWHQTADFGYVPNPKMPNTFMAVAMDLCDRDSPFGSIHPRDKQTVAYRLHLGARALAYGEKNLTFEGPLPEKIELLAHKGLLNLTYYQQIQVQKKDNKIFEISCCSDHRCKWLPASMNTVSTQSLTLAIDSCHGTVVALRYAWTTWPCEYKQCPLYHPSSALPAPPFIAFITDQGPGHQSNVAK
ABHD4 inh = ABHD4 inhibitors, primary screen, biochemical, fluorescence polarization, mouse. (Lyso)-N-acylphosphatidylethanolamine lipase (Mus musculus), Q8VD66. purified mABHD4, FP-Rh probe fluorescence polarization. inhibition, % at 8.92 µM. 370,000 tested, 0.54% active. AID 720543, 2013;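 active means inhibition exceeding the mean over every tested compound plus 3 SD, cut at about 30% in these data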;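 further: 0% = plate median of compound wells and 100% = S159A mutant with DMSO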
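Test system: mABHD4 protein | Buffer or medium: HEPES pH 7.0 buffer, 150 mM NaCl, 0.01% Pluronic F-127 | Probe or stimulus: FP-Rh fluorescent activity-based probe, added after compound pre-incubation | Timing: Pre-incubation 45 min, probe exposure 60 min, at 25 °C | Technique: Fluorescence polarization, excitation 525 nm, emission 598 nm, BODIPY TMR filters | Repeats: Single well per compound (singlicate)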
HTRA1 inh = HTRA1 serine protease inhibitors, primary screen, biochemical, fluorescence polarization, HTS; Q92743; recombinant HTRA1, FP-rhodamine activity-based probe; inhibition, % at 5.96 µM; 340,000 tested, 0.5% active; in the data active means inhibition above about 36%;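 further: 0% = enzyme with DMSO and 100% = wells lacking enzyme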
PRMT1 FP inh = PRMT1 methyltransferase inhibitors, primary screen, biochemical, fluorescence polarization; AID 652257, 2013; 370,000 tested, 1.3% active; Protein arginine N-methyltransferase 1 (Homo sapiens), Q99873; recombinant PRMT1, activity-based probe fluorescence polarization; inhibition, % at 2.79 µM;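 active means inhibition above about 21% made by adding two undisclosed values, limit read from the data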
TCR CD3 inh = inhibitors of human TCR-CD3 interaction, primary screen, biochemical, fluorescence, TAMRA-labeled TCR probe; 360,000 tested, 0.37% active; inhibition, % at 9.4 µM; T-cell receptor (TCR); in the data active means inhibition above about 19%;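 further: recombinant mutant TCR 2C K166C tagged with TAMRA read by polarization; 0% = receptor in buffer alone and 100% = receptor with positive control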
PRMT1 inh conf = PRMT1 methyltransferase inhibitors, confirmation, biochemical, fluorescence polarization, triplicate | inhibition, % at 2.79 µM | 3,300 tested, 42% active | shares compounds with PRMT1 FP inh | recombinant His-PRMT1, activity-based probe fluorescence polarization;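 active means mean inhibition across replicates above the hit cutoff derived for the earlier primary screen, cut at about 22% in these data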
Active calls of the source: *; nt = no result given. Only some compounds are listed: those with a hit (about 2.9% of all), similar ones and a draw of the others.

SMILES | ATG4B inhibitor | SIAE primary | ABHD4 inh | HTRA1 inh | PRMT1 FP inh | TCR CD3 inh | PRMT1 inh conf
CCOC(=S)SCC(=O)Nc1ncc(C)s1 | 1 | 1 | 9 | 3 | 59* | -5 | 46*
CCOC(=O)C1CCN(c2nc(C)cc(C)c2C#N)CC1 | -3 | -2 | 0 | 0 | 0 | 7 | nt
CCCCCCCCN1C(=O)[C@@H](CC(=O)NCC23CC4CC(CC(C4)C2)C3)C[C@@]2(C(=O)OC)C1=C[C@H](C1CCCC1)O[C@@H]2C | nt | 6 | 0 | nt | 4 | -1 | nt
C[C@@H]1C[C@H]2O[C@@H]2/C=C\C=C\C(=O)Cc2cc(O)cc(O)c2C(=O)O1 | nt | -7 | 3 | nt | -1 | nt | nt
O=C(COc1ccccc1)NCC1CCCO1 (configuration not stated) | 4 | 3 | 5 | 1 | -1 | -4 | nt
CC(=O)CSc1cc(-c2ccccc2)nc2ncnn12 | -4 | -4 | 1 | 0 | 28* | -10 | 37*
Cc1ccc(N2C(=O)CC(Sc3ccccc3C(=O)O)C2=O)cc1 (configuration not stated) | 2 | 7 | -1 | 1 | 86* | -8 | 24*
CC1CC(C)CN(C(=O)c2ccc(-c3ccc([N+](=O)[O-])cc3)o2)C1 (configuration not stated) | 0 | 3 | 26 | -12 | 35* | -10 | 18
CC(=O)N1C[C@@H](CN2C(=O)CCC2=O)[C@@H]2C[C@H]1c1ccccc1N2C | nt | 8 | 5 | nt | 0 | -5 | nt
Cc1c(NC(=O)C2CCCN(S(=O)(=O)c3c(C(C)C)cc(C(C)C)cc3C(C)C)C2)c(=O)n(-c2ccccc2)n1C (configuration not stated) | nt | 3 | -1 | nt | -2 | nt | nt
Cc1ccc(-n2c(SCC(=O)Nc3ccc(OCc4ccccc4)cc3)nnc2-c2ccco2)cc1 | nt | 3 | -4 | nt | -5 | nt | nt
CC(=O)NC(C)C(=O)N1CCCC1C(=O)N1CCCC1C(=O)NC(C)C(=O)NC1C(=O)NC(CC(C)C)C(=O)NC2CCCCNC(=O)CCC(C(=O)NC(Cc3ccc(O)cc3)C(=O)O)NC(=O)C3CCC(=O)OCC(NC(=O)C4CCCN4C(=O)C(Cc4c[nH]c5ccccc45)NC2=O)C(=O)NC(CC(=O)OC1C)C(=O)NC(Cc1c[nH]c2ccccc12)C(=O)N3 (configuration not stated) | nt | 1 | -6 | nt | -1 | nt | nt
COc1cccc(-c2nc(SC)nc3sc(C(=O)NC(C)(C)C)c(N)c23)c1 | -9 | 5 | 0 | -24 | 25* | -2 | 0
Cc1ccc(C)c(S(=O)(=O)N2CCN(Cc3cc4c(cc3O)OCO4)CC2)c1 | -11 | 11 | -12 | -5 | 45* | -6 | 8
COc1ccc(NC(=O)CN(C)S(=O)(=O)c2ccc3[nH]c(=O)oc3c2)cc1 | 1 | 0 | 3 | 4 | -2 | 5 | nt
O=C(O)c1cc(-c2ccc(/C=C3\NC(=O)N(c4ccc(Cl)cc4)C3=O)o2)ccc1Cl | 22 | -2 | 15 | 6 | 27* | -15 | 22*
Cc1ccc(-c2nc3ccccn3c2Nc2ccccc2)o1 | 10 | 7 | 14 | 3 | 49* | -5 | 0
COC(=O)[C@]12C[C@H](CC(=O)N3CCOCC3)C(=O)N(Cc3ccc(Cl)cc3Cl)C1=C[C@H](C1CCCC1)O[C@@H]2C | nt | 2 | -8 | nt | -6 | nt | nt
COc1ccc(S[C@]2(C(=O)N3CCCC3)CC(=O)N(C(=O)/C=C/c3ccccc3)[C@@H]2c2ccc(OC)cc2)cc1 | nt | -5 | -10 | nt | 8 | nt | nt
CCOC(=O)CN1C(=O)CSc2ccc(S(=O)(=O)N3CCOCC3)cc21 | 6 | 10 | -1 | 2 | -4 | 7 | nt
COc1ccc(/C=N/Nc2ccccn2)c(OC)c1OC | -5 | 2 | 2 | 2 | -2 | 2 | nt
CCOc1cc(/C=C2\C(=O)N(Cc3ccco3)C(C)=C2C(=O)OC)ccc1O | -2 | 3 | 13 | 4 | 46* | 15 | 15
CC1CCCC(NC2CCCCNC2=O)C1 (configuration not stated) | 8 | 2 | 0 | 1 | 27* | 0 | -7
O=C(NC1CCCCC1)C(c1ccccc1)n1c(=O)c(-c2ccco2)nc2ccccc21 (configuration not stated) | nt | -5 | 5 | nt | 28* | -10 | 23*
S=c1[nH]nc(-c2ccco2)n1/N=C/c1ccc(Cl)cc1 | 9 | 10 | 5 | 5 | 25* | 0 | 20
